Assay results taken from ChEMBL document CHEMBL1287654, “Anticancer activity of N-bis(trifluoromethyl)alkyl-N'-(polychlorophenyl) and N'-(1,2,4-triazolyl) ureas” (2010).

How the values were obtained:
Type in all cases: functional
HL-60(TB) = assay: Growth inhibition of human HL-60(TB) cells after 48 hrs by sulforhodamine B assay; details: HL-60, 48 h
Outline: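 NCI 60-cell-line panel run over a five-log dose range. GI50 is reported as the log of the molar concentration giving 50% net cell-growth inhibition, from dose-response against untreated controls. Where that effect was not reached within the concentration interval, the highest tested concentration was used in the calculation.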

K562 = assay: Growth inhibition of human K562 cells after 48 hrs by sulforhodamine B assay; details: K562, 48 h
Outline: (§1)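 NCI 60-cell-line main test over a five-log dose range. GI50 is the molar concentration giving half-growth inhibition, reported as log molar. Subpanel values are median GI50 across that subpanel's lines. Where 50% inhibition was not reached within the tested interval, the highest tested concentration was used.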

HOP-92 = assay: Growth inhibition of human HOP92 cells after 48 hrs by sulforhodamine B assay; details: HOP-92, 48 h; outline: as §1
HCC 2998 = assay: Growth inhibition of human HCC2998 cells after 48 hrs by sulforhodamine B assay; details: HCC 2998, 48 h; outline: as §1
HT-29 = assay: Growth inhibition of human HT-29 cells after 48 hrs by sulforhodamine B assay; details: HT-29, 48 h; outline: as §1
SW-620 = assay: Growth inhibition of human SW620 cells after 48 hrs by sulforhodamine B assay; details: SW-620, 48 h
Outline: (§2)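 NCI 60-cell-line main screen across nine tumor types, with five log dose range per compound. GI50 is the molar concentration giving half growth inhibition, reported as the log of the molar concentration that inhibits 50% net cell growth.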

SK-MEL-2 = assay: Growth inhibition of human SK-MEL-2 cells after 48 hrs by sulforhodamine B assay; details: SK-MEL-2, 48 h; outline: as §1
SK-MEL-28 = assay: Growth inhibition of human SK-MEL-28 cells after 48 hrs by sulforhodamine B assay; details: SK-MEL-28, 48 h; outline: as §1
786-0 = assay: Growth inhibition of human 786-0 cells after 48 hrs by sulforhodamine B assay; details: 786-0, 48 h; outline: as §1
TK-10 = assay: Growth inhibition of human TK10 cells after 48 hrs by sulforhodamine B assay; details: TK-10, 48 h; outline: as §2
NCI/ADR-RES = assay: Growth inhibition of human NCI/ADR-RES cells after 48 hrs by sulforhodamine B assay; outline: as §1
[1] = Growth inhibition of human Hs 578T cells after 48 hrs by sulforhodamine B assay; outline: as §1
MDA-N = assay: Growth inhibition of human MDA-N cells after 48 hrs by sulforhodamine B assay; outline: as §1
BT-549 = assay: Growth inhibition of human BT549 cells after 48 hrs by sulforhodamine B assay; details: BT-549, 48 h; outline: as §1
T47D = assay: Growth inhibition of human T47D cells after 48 hrs by sulforhodamine B assay; outline: as §2
NCI-H460 = assay: Growth inhibition of human NCI-H460 cells assessed as cell growth at 100 uM after 48 hrs by sulforhodamine B assay relative to control; details: NCI-H460, 48 h, read-out: Activity
Outline: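 One-dose pre-test on MCF7, NCI-H460 and SF-268. Cells were inoculated and pre-incubated on a microtiter plate, then given a single 10^-4 M dose and incubated 48 h. Growth was read spectrophotometrically and expressed as percent of untreated control cells; negative values indicate cell kill.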

[2] = Growth inhibition of human colon cancer cell after 48 hrs by sulforhodamine B assay; details: Cancer cell lines
Outline: (§3)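 Subpanel median growth inhibitory concentration: the average sensitivity of each tumor-type subpanel of the NCI 60-cell-line panel, derived from per-cell-line GI50 values. GI50 values came from a five log dose range and are expressed as log molar concentration for 50% net growth inhibition.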

[3] = Growth inhibition of human CNS cancer cell after 48 hrs by sulforhodamine B assay; details: Cancer cell lines; outline: as §1
[4] = Growth inhibition of human renal cancer cell after 48 hrs by sulforhodamine B assay; details: Cancer cell lines; outline: as §3
[5] = Growth inhibition of human breast cancer cell after 48 hrs by sulforhodamine B assay; details: Cancer cell lines; outline: as §3
CCRF-CEM = assay: Growth inhibition of human CCRF-CEM cells after 48 hrs by sulforhodamine B assay; outline: as §1
EKVX = assay: Growth inhibition of human EKVX cells after 48 hrs by sulforhodamine B assay; outline: as §1
NCI-H322M = assay: Growth inhibition of human NCI-H322M cells after 48 hrs by sulforhodamine B assay; outline: as §1
HCT-15 = assay: Growth inhibition of human HCT15 cells after 48 hrs by sulforhodamine B assay; details: HCT-15, 48 h; outline: as §1
U-251 = assay: Growth inhibition of human U251 cells after 48 hrs by sulforhodamine B assay; details: U-251, 48 h; outline: as §2
OVCAR-8 = assay: Growth inhibition of human OVCAR8 cells after 48 hrs by sulforhodamine B assay; details: OVCAR-8, 48 h; outline: as §1

Row | Structure (SMILES) | GI50 (HL-60(TB)) | GI50 (K562) | GI50 (HOP-92) | GI50 (HCC 2998) | GI50 (HT-29) | GI50 (SW-620) | GI50 (SK-MEL-2) | GI50 (SK-MEL-28) | GI50 (786-0) | GI50 (TK-10) | GI50 (NCI/ADR-RES) | GI50 [1] | GI50 (MDA-N) | GI50 (BT-549) | growth at 100 µM (NCI-H460) | GI50 [2] | GI50 [3] | GI50 [4] | GI50 [5] | also measured
1 | CC(NC(=O)Nc1cc(Cl)ccc1Cl)(C(F)(F)F)C(F)(F)F | 17.4 µM | 5.89 µM | 6.92 µM | 3.8 µM | 3.72 µM | > 100 µM | 12.3 µM | > 100 µM | 9.77 µM | 19.5 µM | 5.89 µM | 3.16 µM | > 100 µM | > 100 µM | 17% | 7.08 µM | 20 µM | 15.1 µM | 61.7 µM | GI50 (T47D): 3.47 µM
2 | CCC(NC(=O)Nc1cc(Cl)ccc1Cl)(C(F)(F)F)C(F)(F)F | 4.17 µM | 3.55 µM | 4.68 µM | 1.15 µM | 3.31 µM | 5.25 µM | 2.19 µM | 12 µM | 4.37 µM | 2.24 µM | 4.17 µM | 5.25 µM | 4.17 µM | 10.5 µM | -100% | 4.68 µM | 4.47 µM | 3.89 µM | 5.5 µM | GI50 (CCRF-CEM): 4.07 µM; GI50 (EKVX): 3.16 µM; GI50 (NCI-H322M): 1.78 µM; GI50 (HCT-15): 4.07 µM; GI50 (U-251): 2.95 µM; GI50 (OVCAR-8): 5.25 µM
